The nature of assay [1]: Selectivity for HCV NS3 protease over human neutrophil elastase. The procedure, abridged:
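Ratio of inhibitory activity against human neutrophil elastase to that against HCV protease (HNE/HCV), taken as selectivity. HCV activity was from a continuous protease assay using NS4A-tethered single-chain NS3 serine protease, giving Ki* as the equilibrium constant for reversible covalent binding of the electrophilic ketone to the active-site serine. Compounds were tested as P1-epimer diastereomer mixtures.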

The next assay concerns Hepatitis C virus. Briefly: Antiviral activity against HCV in human hepatoma cells assessed as inhibition of RNA replication by replicon assay. It counts as functional, Hepacivirus hominis.
Assay [2] in a line: Inhibition of HCV NS4A tagged recombinant single chain NS3 protease after 15 mins. Further details: species or system Hepacivirus hominis.

pKi: −log10 of the molar value.

A word on the EC90: it is the concentration at which the effect reaches the 90% level. As usually defined, the pKi is the negative decadic logarithm of the Ki, by convention in mol/L. With `CC(C)(C)[C@H](NC(=O)NC1(Cc2ccccc2)CCCC1)C(=O)N1C[C@H]2[C@@H]([C@H]1C(=O)NC(CC1CC1)C(=O)C(N)=O)C2(C)C` (stereo partly specified), in assay [1], the Ratio was determined as 130. Moreover, the EC90 in the assay with Hepatitis C virus is 300 nM. For the same compound, the pKi in assay [2] is 7.62.
In the same order, the values of `CC(C)(C)[C@H](NC(=O)NC1(Cc2nccs2)CCCCC1)C(=O)N1C[C@H]2[C@@H]([C@H]1C(=O)NC(CC1CC1)C(=O)C(N)=O)C2(C)C` (stereo partly specified) are 620, 200 nM and 7.96.
As for `CC(C)(C)[C@H](NC(=O)NC1(Cc2ccccc2O)CCCCC1)C(=O)N1C[C@H]2[C@@H]([C@H]1C(=O)NC(CC1CC1)C(=O)C(N)=O)C2(C)C` (stereo partly specified), the Ratio in assay [1] came to 440. Moreover, the concentration for an effect of 90% (EC90) with Hepatitis C virus was determined as 150 nM. Besides, the pKi in assay [2] is 7.72.
In the case of `C=CCNC(=O)C(=O)C(CCC)NC(=O)[C@@H]1[C@@H]2[C@H](CN1C(=O)[C@@H](NC(=O)NC(C)(C)C)C1CCCCC1)C2(C)C` (stereo partly specified), the pKi in assay [2] is 6.55.
On to `CC(C)(C)[C@H](NC(=O)NC1(Cc2ccccc2)CCCCC1)C(=O)N1C[C@H]2[C@@H]([C@H]1C(=O)NC(CC1CC1)C(=O)C(N)=O)C2(C)C` (stereo partly specified), for which the Ratio in assay [1] is 395. Besides, the EC90 with Hepatitis C virus was determined as 85 nM. The pKi in assay [2] is 7.92.
`CC(C)(C)[C@H](NC(=O)NC1(CS(=O)(=O)C(C)(C)C)CCCCC1)C(=O)N1C[C@H]2[C@@H]([C@H]1C(=O)NC(CC1CCC1)C(=O)C(N)=O)C2(C)C` (stereo partly specified): the EC90 in the assay with Hepatitis C virus amounted to 80 nM. Also, the pKi in assay [2] is 8.52.
The like results for `CC(C)(C)[C@H](NC(=O)NC1(Cc2ccco2)CCCCC1)C(=O)N1C[C@H]2[C@@H]([C@H]1C(=O)NC(CC1CC1)C(=O)C(N)=O)C2(C)C` (stereo partly specified) were, in that order, 100 nM and 7.96.
Turning to `CC1(NC(=O)N[C@H](C(=O)N2C[C@H]3[C@@H]([C@H]2C(=O)NC(CC2CCC2)C(=O)C(N)=O)C3(C)C)C(C)(C)C)CCCCC1` (stereo partly specified), in assay [1], the Ratio was determined as 4100. Also, the EC90 in the assay on Hepatitis C virus was 200 nM. In addition, the pKi in assay [2] is 8.10.
In the same order, the values of `CC(C)(C)[C@H](NC(=O)NC1(C(O)c2ccccc2)CCCCC1)C(=O)N1C[C@H]2[C@@H]([C@H]1C(=O)NC(CC1CC1)C(=O)C(N)=O)C2(C)C` (stereo partly specified) are 1170, 400 nM and 7.96.
With `CCS(=O)(=O)CC1(NC(=O)N[C@H](C(=O)N2C[C@H]3[C@@H]([C@H]2C(=O)NC(CC2CCC2)C(=O)C(N)=O)C3(C)C)C(C)(C)C)CCCCC1` (stereo partly specified), in assay [1], the Ratio turned out to be 1200. Moreover, the EC90 with Hepatitis C virus was 90 nM. For the same compound, the pKi in assay [2] is 8.30.
`CC(c1ccccc1)C1(NC(=O)N[C@H](C(=O)N2C[C@H]3[C@@H]([C@H]2C(=O)NC(CC2CC2)C(=O)C(N)=O)C3(C)C)C(C)(C)C)CCCCC1` (stereo partly specified): in assay [1], the Ratio came out at 2600. In addition, the 90% effect concentration (EC90) with Hepatitis C virus was found to be 400 nM. Also, in assay [2], the pKi was 7.96.
Consider `CC(C)(C)[C@H](NC(=O)NC1(Cc2ccsc2)CCCCC1)C(=O)N1C[C@H]2[C@@H]([C@H]1C(=O)NC(CC1CC1)C(=O)C(N)=O)C2(C)C` (stereo partly specified), for which the EC90 in the assay with Hepatitis C virus was found to be 100 nM. Besides, the pKi in assay [2] is 8.00.
For `CC(C)(C)[C@H](NC(=O)NC1(c2ccccc2)CCCCC1)C(=O)N1C[C@H]2[C@@H]([C@H]1C(=O)NC(CC1CC1)C(=O)C(N)=O)C2(C)C` (stereo partly specified), the Ratio in assay [1] worked out at 320. Also, in the assay on Hepatitis C virus, the 90% effect concentration (EC90) worked out at 400 nM. In addition, in assay [2], the pKi is 7.33.
In the same order, the values of `CC(C)(C)[C@H](NC(=O)NC1(Cc2ccc(O)cc2)CCCCC1)C(=O)N1C[C@H]2[C@@H]([C@H]1C(=O)NC(CC1CC1)C(=O)C(N)=O)C2(C)C` (stereo partly specified) are 260, 400 nM and 7.52.
On to `CC1(NC(=O)N[C@H](C(=O)N2C[C@H]3[C@@H]([C@H]2C(=O)NC(CC2CC2)C(=O)C(N)=O)C3(C)C)C(C)(C)C)CCC1` (stereo partly specified), for which the Ratio in assay [1] stood at 110. Also, the 90% effect concentration (EC90) in the assay on Hepatitis C virus was determined as 200 nM. For the same compound, the pKi in assay [2] was 7.62.
As for `CC(C)(C)[C@H](NC(=O)NC1(CS(=O)(=O)c2ccccc2)CCCCC1)C(=O)N1C[C@H]2[C@@H]([C@H]1C(=O)NC(CC1CC1)C(=O)C(N)=O)C2(C)C` (stereo partly specified), in the assay with Hepatitis C virus, the EC90 worked out at 100 nM. Also, the pKi in assay [2] was 8.52.
On to `CC(C)(C)[C@H](NC(=O)NC1(CS(=O)(=O)c2cccc(O)c2)CCCCC1)C(=O)N1C[C@H]2[C@@H]([C@H]1C(=O)NC(CC1CC1)C(=O)C(N)=O)C2(C)C` (stereo partly specified), for which, in assay [1], the Ratio came out at 200. In addition, the EC90 in the assay on Hepatitis C virus worked out at 1000 nM. The pKi in assay [2] is 8.22.
In the case of `CC(C)(C)[C@H](NC(=O)NC1(Cc2cccc(O)c2)CCCCC1)C(=O)N1C[C@H]2[C@@H]([C@H]1C(=O)NC(CC1CC1)C(=O)C(N)=O)C2(C)C` (stereo partly specified), the EC90 in the assay with Hepatitis C virus worked out at 70 nM. Further, the negative logarithm of the Ki (pKi) in assay [2] was 8.05.
`Cc1cc(S(=O)(=O)CC2(NC(=O)N[C@H](C(=O)N3C[C@H]4[C@@H]([C@H]3C(=O)NC(CC3CC3)C(=O)C(N)=O)C4(C)C)C(C)(C)C)CCCCC2)co1` (stereo partly specified): the Ratio in assay [1] was 260. Also, the EC90 in the assay on Hepatitis C virus worked out at 400 nM. The pKi in assay [2] is 8.00.
In the case of `CC1(NC(=O)N[C@H](C(=O)N2C[C@H]3[C@@H]([C@H]2C(=O)NC(CC2CC2)C(=O)C(N)=O)C3(C)C)C(C)(C)C)CCCCC1` (stereo partly specified), the EC90 with Hepatitis C virus worked out at 250 nM. In assay [2], the negative logarithm of the Ki (pKi) is 7.80.
Regarding `CC(C)(C)[C@H](NC(=O)NC1(Cc2ccc3ccccc3c2)CCCCC1)C(=O)N1C[C@H]2[C@@H]([C@H]1C(=O)NC(CC1CC1)C(=O)C(N)=O)C2(C)C` (stereo partly specified), the pKi in assay [2] is 6.52.
With `CC1(NC(=O)N[C@H](C(=O)N2C[C@H]3[C@@H]([C@H]2C(=O)NC(CC2CC2)C(=O)C(N)=O)C3(C)C)C(C)(C)C)CCCCCC1` (stereo partly specified), in assay [1], the Ratio was 155. Also, the concentration for an effect of 90% (EC90) with Hepatitis C virus was 250 nM. Also, in assay [2], the negative-log Ki (pKi) was 7.82.
On to `CC(C)(C)[C@H](NC(=O)NC1(CS(C)(=O)=O)CCCCC1)C(=O)N1C[C@H]2[C@@H]([C@H]1C(=O)NC(CC1CCC1)C(=O)C(N)=O)C2(C)C` (stereo partly specified), for which the Ratio in assay [1] is 2400. Further, the EC90 in the assay on Hepatitis C virus is 500 nM. Further, the pKi in assay [2] is 8.40.
In the same order, the values of `CC(C)(C)[C@H](NC(=O)NC1(C(=O)c2ccccc2)CCCCC1)C(=O)N1C[C@H]2[C@@H]([C@H]1C(=O)NC(CC1CC1)C(=O)C(N)=O)C2(C)C` (stereo partly specified) are 230, 2000 nM and 7.00.
In the same order, the values of `CC(C)(C)[C@H](NC(=O)NC1(CS(=O)(=O)c2ccccc2)CCCCC1)C(=O)N1C[C@H]2[C@@H]([C@H]1C(=O)NC(CC1CCC1)C(=O)C(N)=O)C2(C)C` (stereo partly specified) are 1100, 200 nM and 8.05.
In the same order, the values of `CCS(=O)(=O)CC1(NC(=O)N[C@H](C(=O)N2C[C@H]3[C@@H]([C@H]2C(=O)NC(CC2CC2)C(=O)C(N)=O)C3(C)C)C(C)(C)C)CCCCC1` (stereo partly specified) are 290, 400 nM and 7.96.
`CC(C)(C)[C@H](NC(=O)NC1(CO)CCCC1)C(=O)N1C[C@H]2[C@@H]([C@H]1C(=O)NC(CC1CC1)C(=O)C(N)=O)C2(C)C` (stereo partly specified): the 90% effect concentration (EC90) in the assay on Hepatitis C virus was over 1000 nM. Also, the pKi in assay [2] is 7.82.
For `CCCC(NC(=O)[C@@H]1[C@@H]2[C@H](CN1C(=O)[C@@H](NC(=O)NC(C)(C)C)C1CCCCC1)C2(C)C)C(=O)C(N)=O` (stereo partly specified), in assay [2], the pKi is 7.00.
`CC1(NC(=O)N[C@H](C(=O)N2C[C@H]3[C@@H]([C@H]2C(=O)NC(CC2CC2)C(=O)C(N)=O)C3(C)C)C(C)(C)C)CCCC1` (stereo partly specified): the EC90 in the assay on Hepatitis C virus worked out at 200 nM. In addition, the pKi in assay [2] is 8.00.
Consider `CC(C)(C)[C@H](NC(=O)NC1(Cc2ccccc2)CCCCCC1)C(=O)N1C[C@H]2[C@@H]([C@H]1C(=O)NC(CC1CC1)C(=O)C(N)=O)C2(C)C` (stereo partly specified), for which, in assay [1], the Ratio was found to be 73. In the assay with Hepatitis C virus, the concentration for an effect of 90% (EC90) worked out at 700 nM. In addition, in assay [2], the pKi was 7.11.
The like results for `CC(C)(C)[C@H](NC(=O)NC1(Cc2cccs2)CCCCC1)C(=O)N1C[C@H]2[C@@H]([C@H]1C(=O)NC(CC1CC1)C(=O)C(N)=O)C2(C)C` (stereo partly specified) were, in that order, 470, 200 nM and 8.05.
For the compound `CC(C)(C)[C@H](NC(=O)NC1(Cc2ccncc2)CCCCC1)C(=O)N1C[C@H]2[C@@H]([C@H]1C(=O)NC(CC1CC1)C(=O)C(N)=O)C2(C)C` (stereo partly specified), the Ratio in assay [1] was 250. For the same compound, the EC90 with Hepatitis C virus stood at 300 nM. Also, in assay [2], the pKi is 7.41.
In the same order, the values of `CC(C)(C)[C@H](NC(=O)NC1(CS(=O)(=O)Cc2ccccc2)CCCCC1)C(=O)N1C[C@H]2[C@@H]([C@H]1C(=O)NC(CC1CC1)C(=O)C(N)=O)C2(C)C` (stereo partly specified) are 90, 400 nM and 8.30.
In the same order, the values of `CC(C)(C)[C@H](NC(=O)NC1(CS(C)(=O)=O)CCCCC1)C(=O)N1C[C@H]2[C@@H]([C@H]1C(=O)NC(CC1CC1)C(=O)C(N)=O)C2(C)C` (stereo partly specified) are 460, 300 nM and 8.70.
With `CC(C)(C)[C@H](NC(=O)NC1(Cc2cccc3ccccc23)CCCCC1)C(=O)N1C[C@H]2[C@@H]([C@H]1C(=O)NC(CC1CC1)C(=O)C(N)=O)C2(C)C` (stereo partly specified), the Ratio in assay [1] amounted to 470. For the same compound, in the assay with Hepatitis C virus, the EC90 is 400 nM. In addition, the negative logarithm of the Ki (pKi) in assay [2] was 7.36.
As for `CC(C)(C)[C@H](NC(=O)NC1(CS(=O)(=O)C(C)(C)C)CCCCC1)C(=O)N1C[C@H]2[C@@H]([C@H]1C(=O)NC(CC1CC1)C(=O)C(N)=O)C2(C)C` (stereo partly specified), in the assay with Hepatitis C virus, the EC90 was 100 nM. Also, the pKi in assay [2] was 7.92.
As to `CC(C)(C)[C@H](NC(=O)NC1(CN)CCCC1)C(=O)N1C[C@H]2[C@@H]([C@H]1C(=O)NC(CC1CC1)C(=O)C(N)=O)C2(C)C` (stereo partly specified), the pKi in assay [2] is 6.85.
On to `CC(C)(C)[C@H](NC(=O)NC1(Cc2ccccn2)CCCCC1)C(=O)N1C[C@H]2[C@@H]([C@H]1C(=O)NC(CC1CC1)C(=O)C(N)=O)C2(C)C` (stereo partly specified), for which the EC90 in the assay on Hepatitis C virus came out at 180 nM. Also, in assay [2], the pKi was 8.15.

Values taken from ChEMBL document CHEMBL1156160, “The introduction of P4 substituted 1-methylcyclohexyl groups into Boceprevir: a change in direction in the search for a second generation HCV NS3 protease inhibitor” (Bioorg Med Chem Lett, 2010).
